Shown are actives, neighbours in structure and some others; about 2.1% of the full set was active somewhere.
Runt-SMMHC FRET – blocks binding of human RUNX1 Runt domain to CBFb-SMMHC. hit rate 0.74% among 220,000. Cerulean-Runt/Venus-CBFb-SMMHC FRET ratio 530/480, 1 h. inhibition, % at 20 µM;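 active means mean inhibition across duplicate retests at 20 µM reaching about 50%, limit read from the data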;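 further: 0% = DMSO wells and 100% = wells with excess untagged CBFb-SMMHC; inhibitors lower the FRET ratio by blocking Runt binding to CBFb-SMMHC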
Runt-CBFb FRET – blocks binding of human RUNX1 Runt domain to CBFb; Q01196+Q13951; Cerulean-Runt/Venus-CBFb FRET ratio 530/480, 1 h; inhibition, % at 20 µM; hit rate 0.46% among 220,000;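 active means inhibition over about 50% at 20 µM in the single-dose screen, limit read from the data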;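 further: 0% = DMSO wells and 100% = excess unlabeled CBFb competitor control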
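Assay system: Cerulean-Runt domain / Medium: Tris 50 mM pH 7.5, KCl, K2SO4, 0.01% BSA / Timing: protein complex preformed 1 h, compound exposure 1 h, room temperature, dark / Measured by: FRET, excitation 422 nm, emission at 530 and 480 nm / Evaluation: loss of energy transfer signal / Control set: 5 µM unlabeled CBFb as full-inhibition high control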
RanGTP-Imp inh – disruptors of Ran-importin-beta complex formation – biochemical, FRET, CFP-Ran, YFP-importin-beta, homogeneous, primary screen. hit rate 1.1% among 300,000. inhibition, % (concentration not given with the values). cell-free CFP-Ran/YFP-importin-beta FRET ratio. AID 2216;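 active means more than half of the replicate wells show a fall in the fluorescence ratio signal beyond about 16%, limit read from the data, passing the limit was not always enough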;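 further: 0% = DMSO wells and 100% = Ran loaded with GDP instead of GTP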
FAS-TE inh – FAS thioesterase (human) inhibition | recombinant FAS-TE, OMFH fluorogenic substrate, fluorescence endpoint | inhibition, % at 15 µM | hit rate 0.67% among 360,000;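 active means compounds whose normalised, plate-corrected inhibition of enzyme fluorescence in the single-dose primary screen is 50% or more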;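 further: 0% = DMSO with enzyme and 100% = substrate without enzyme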
Target sequence (P49327 whole entry, looked up): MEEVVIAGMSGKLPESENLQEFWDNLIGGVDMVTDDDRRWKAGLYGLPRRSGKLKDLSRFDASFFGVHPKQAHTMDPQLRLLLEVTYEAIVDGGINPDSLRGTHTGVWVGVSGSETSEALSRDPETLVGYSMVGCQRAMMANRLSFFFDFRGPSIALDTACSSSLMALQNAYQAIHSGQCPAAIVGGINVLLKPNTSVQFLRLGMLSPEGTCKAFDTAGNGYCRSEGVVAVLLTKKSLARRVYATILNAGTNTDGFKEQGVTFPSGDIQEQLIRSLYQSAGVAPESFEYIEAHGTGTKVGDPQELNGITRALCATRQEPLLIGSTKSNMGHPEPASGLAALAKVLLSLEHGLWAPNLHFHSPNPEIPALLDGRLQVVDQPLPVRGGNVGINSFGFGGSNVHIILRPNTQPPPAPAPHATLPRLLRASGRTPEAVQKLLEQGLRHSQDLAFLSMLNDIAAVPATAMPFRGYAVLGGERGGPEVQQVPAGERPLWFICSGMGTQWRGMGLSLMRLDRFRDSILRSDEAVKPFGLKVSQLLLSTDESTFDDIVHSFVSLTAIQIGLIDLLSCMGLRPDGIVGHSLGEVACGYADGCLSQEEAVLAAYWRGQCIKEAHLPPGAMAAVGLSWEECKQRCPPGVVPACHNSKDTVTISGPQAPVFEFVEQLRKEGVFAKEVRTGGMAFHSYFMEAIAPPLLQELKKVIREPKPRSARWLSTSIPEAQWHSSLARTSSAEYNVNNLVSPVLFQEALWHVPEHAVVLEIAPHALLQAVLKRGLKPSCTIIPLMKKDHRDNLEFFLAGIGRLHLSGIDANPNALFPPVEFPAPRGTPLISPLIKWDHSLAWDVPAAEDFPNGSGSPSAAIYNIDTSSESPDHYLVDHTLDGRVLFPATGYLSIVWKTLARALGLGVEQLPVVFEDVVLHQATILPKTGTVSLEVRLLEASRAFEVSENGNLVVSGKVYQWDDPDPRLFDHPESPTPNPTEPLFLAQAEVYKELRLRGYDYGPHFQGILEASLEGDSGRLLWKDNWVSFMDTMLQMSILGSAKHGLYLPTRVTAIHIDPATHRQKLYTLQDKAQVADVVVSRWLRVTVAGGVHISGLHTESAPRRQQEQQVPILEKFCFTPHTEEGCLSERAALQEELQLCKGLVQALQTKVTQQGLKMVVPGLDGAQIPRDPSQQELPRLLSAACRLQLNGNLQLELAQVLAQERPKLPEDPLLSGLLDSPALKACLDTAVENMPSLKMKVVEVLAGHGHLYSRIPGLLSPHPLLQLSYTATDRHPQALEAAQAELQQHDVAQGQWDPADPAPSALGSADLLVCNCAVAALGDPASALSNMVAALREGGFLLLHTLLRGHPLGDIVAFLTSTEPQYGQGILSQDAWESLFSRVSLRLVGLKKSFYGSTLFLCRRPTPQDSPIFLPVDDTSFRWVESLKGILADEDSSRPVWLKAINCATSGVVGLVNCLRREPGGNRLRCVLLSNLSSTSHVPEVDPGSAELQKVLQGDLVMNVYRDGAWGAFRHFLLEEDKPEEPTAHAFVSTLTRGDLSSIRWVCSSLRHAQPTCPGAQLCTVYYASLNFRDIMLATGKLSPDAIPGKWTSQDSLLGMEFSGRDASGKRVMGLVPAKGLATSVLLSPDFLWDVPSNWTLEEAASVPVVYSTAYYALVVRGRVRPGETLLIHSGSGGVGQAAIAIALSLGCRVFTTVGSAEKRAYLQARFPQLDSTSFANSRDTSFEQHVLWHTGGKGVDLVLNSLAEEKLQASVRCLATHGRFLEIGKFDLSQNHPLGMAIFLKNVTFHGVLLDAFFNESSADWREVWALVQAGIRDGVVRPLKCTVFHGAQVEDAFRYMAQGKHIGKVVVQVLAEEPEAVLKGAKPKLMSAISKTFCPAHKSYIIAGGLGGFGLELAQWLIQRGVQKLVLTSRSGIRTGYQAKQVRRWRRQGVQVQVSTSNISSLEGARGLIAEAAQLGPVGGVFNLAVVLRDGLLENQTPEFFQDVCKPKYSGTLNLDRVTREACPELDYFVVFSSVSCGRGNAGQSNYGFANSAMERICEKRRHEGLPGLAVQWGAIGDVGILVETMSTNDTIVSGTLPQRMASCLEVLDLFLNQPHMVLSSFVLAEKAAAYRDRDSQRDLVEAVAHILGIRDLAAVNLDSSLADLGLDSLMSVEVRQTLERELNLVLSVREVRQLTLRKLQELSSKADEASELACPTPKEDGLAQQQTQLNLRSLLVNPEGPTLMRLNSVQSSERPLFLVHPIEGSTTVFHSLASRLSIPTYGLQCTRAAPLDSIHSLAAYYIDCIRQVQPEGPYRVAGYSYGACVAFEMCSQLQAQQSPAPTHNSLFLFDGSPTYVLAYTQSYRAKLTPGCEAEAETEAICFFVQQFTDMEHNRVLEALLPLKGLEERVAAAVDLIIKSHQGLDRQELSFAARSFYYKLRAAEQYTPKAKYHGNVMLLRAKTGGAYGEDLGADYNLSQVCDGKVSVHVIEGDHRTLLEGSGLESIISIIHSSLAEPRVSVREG
m-calpain inh – inhibitors of pig calpain II | purified calpain II, fluorogenic peptide substrate, 30 min | inhibition, % at 16 µM | hit rate 0.37% among 220,000 | AID 1236;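 active means inhibition above about 50%, limit read from the data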
FAS-TE conf – confirmation of human fatty acid synthase thioesterase inhibitors | shares compounds with FAS-TE inh | hit rate 45% among 2,300 | inhibition, % at 15 µM | recombinant FAS-TE, OMFH fluorogenic substrate, fluorescence;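 active means compounds inhibiting the enzyme by at least 50% at 15 µM in any one of the replicates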;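 further: 0% = enzyme with DMSO only and 100% = wells lacking enzyme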
* hit, by the source's call.

`COc1ccccc1[C@@H]1C(c2ccccc2)=NN(c2ccccc2)[C@H]1C(=O)N1CCOC1=O` gave FAS-TE inh 55* and FAS-TE conf 21.
`COc1ccccc1NC(=O)COC(=O)CCn1c(C)csc1=O` gave RanGTP-Imp inh 3 and FAS-TE inh -5.
`O=[N+]([O-])c1c(Nc2ccccc2O)cc(Cl)c2nonc12` gave RanGTP-Imp inh -3, FAS-TE inh 65* and FAS-TE conf 53*.
For Cc1nnc(SCc2nnc(-c3cccs3)o2)n1C the results were Runt-SMMHC FRET -3, Runt-CBFb FRET 1, RanGTP-Imp inh 3, FAS-TE inh -2 and m-calpain inh -1.
Screening C[C@@]12C(=O)N(c3ccc(F)cc3)C(=O)N1[C@@H]1c3ccccc3OC[C@@H]1[C@H]2c1ccccc1 returned RanGTP-Imp inh 1 and FAS-TE inh 25.
`CCOc1ccc(NC(=O)c2cc([N+](=O)[O-])ccc2N2CCOCC2)cc1` gave RanGTP-Imp inh 3, FAS-TE inh 55* and FAS-TE conf 65*.
Screening COC(=O)c1cc(C(=O)NCCN2C(=O)S/C(=C\c3cccs3)C2=O)cc([N+](=O)[O-])c1 returned Runt-SMMHC FRET -3, Runt-CBFb FRET -1, RanGTP-Imp inh inconclusive, FAS-TE inh 60*, m-calpain inh -58 and FAS-TE conf 5.
`CCOC1=C2[C@H](c3ccccc3)N(S(=O)(=O)c3ccccc3)C[C@H]2n2c(=O)n(-c3ccccc3)c(=O)n2C1` gave FAS-TE inh 73* and FAS-TE conf 39.
For CC(C)(C)N1C(=O)[C@H]2[C@@H](c3ccc(Br)cc3)N3C(=O)N(c4ccc(Br)cc4)C(=O)[C@@]3(Cc3ccccc3)[C@H]2C1=O the results were RanGTP-Imp inh inconclusive, FAS-TE inh 91* and FAS-TE conf 51*.
Screening N#C/C(=C/c1ccc(N2CCCCC2)o1)C(=O)Nc1ccc(Cl)cc1 returned Runt-SMMHC FRET -43, Runt-CBFb FRET 24, RanGTP-Imp inh 8, FAS-TE inh -89 and m-calpain inh -15.
For COc1ccc2c(c1)OC[C@H]1[C@H]2N2C(=O)CN(Cc3ccc(C)cc3)C(=O)[C@@]2(C)[C@H]1c1ccccc1 the results were FAS-TE inh 62* and FAS-TE conf 35.
`CC(OC(=O)CSc1ccc([N+](=O)[O-])cc1)C(=O)NCc1ccccc1` (stereo unspecified) gave FAS-TE inh 35.
For CCCN(CC(=O)Nc1ccccc1C)C(=O)c1ccc(N2CCCC2)c([N+](=O)[O-])c1 the results were RanGTP-Imp inh -9 and FAS-TE inh 1.
COc1ccc(Cl)cc1NC(=O)CN(C)C(=O)c1sc2ccccc2c1Cl was read as FAS-TE inh 51* and FAS-TE conf 35.
For CS(=O)(=O)c1ccc(C(=O)Nc2ccc(S(=O)(=O)N3CCCCC3)cc2)cc1 the results were RanGTP-Imp inh -2 and FAS-TE inh -5.
`CCCS(=O)(=O)NC(=O)C1(C)CCN(C(=O)c2cccc3ccccc23)C1` (stereo unspecified) gave FAS-TE inh -7.
Cc1ccc(O)c(N=Cc2sc3ccccc3c2Cl)c1 was read as Runt-SMMHC FRET -2, Runt-CBFb FRET 5, RanGTP-Imp inh 4, FAS-TE inh 5 and m-calpain inh 18.
Screening C/C=C/C=N/NC(=O)CN(c1ccc(Br)cc1)S(=O)(=O)c1ccccc1 returned Runt-SMMHC FRET 3, Runt-CBFb FRET 2, RanGTP-Imp inh -1, FAS-TE inh 58*, m-calpain inh -26 and FAS-TE conf 72*.
For COc1ccc(/C=C(\NC(=O)c2ccc([N+](=O)[O-])cc2)C(=O)NCCCn2ccnc2)cc1 the results were RanGTP-Imp inh -3, FAS-TE inh 74* and FAS-TE conf 81*.
`O=C(NCc1ccncc1)C(=O)NCC1OCCN1S(=O)(=O)c1cc(F)ccc1F` (stereo unspecified) gave RanGTP-Imp inh -5 and FAS-TE inh -3.
`O=C(Nc1c(C(=O)N2CCOCC2)cnn1-c1ccccc1)c1ccc([N+](=O)[O-])cc1` gave RanGTP-Imp inh 4, FAS-TE inh 52* and FAS-TE conf 56*.
For Oc1ccc(-c2c(C3=CCCCC3)sc3ccccc23)cc1 the results were RanGTP-Imp inh 3 and FAS-TE inh 8.
For C[C@@H]1CCCCO[C@@H](CN(C)S(=O)(=O)c2cccs2)[C@@H](C)CN([C@H](C)CO)C(=O)c2cc(NS(=O)(=O)c3ccccc3)ccc2O1 the results were FAS-TE inh 63* and FAS-TE conf 14.
Screening NCCCCC(N)c1cn([C@@H](CCC(=O)O)C(=O)N2CCNCC2)nn1 (stereo partly specified) returned FAS-TE inh -10.
For N#C/C(=C\c1ccccc1C(F)(F)F)C(=O)Nc1ccccc1 the results were Runt-SMMHC FRET -1, Runt-CBFb FRET 0, RanGTP-Imp inh 4, FAS-TE inh 36 and m-calpain inh -26.
For COC(=O)c1cc(C(=O)OCC(=O)NC2CCCCCCC2)cc([N+](=O)[O-])c1 the results were FAS-TE inh 70* and FAS-TE conf 37*.
O=C(Nn1c(-c2ccc(Br)cc2)nc2ccccc2c1=O)c1ccc([N+](=O)[O-])cc1 was read as Runt-SMMHC FRET 3, Runt-CBFb FRET -1, RanGTP-Imp inh 1, FAS-TE inh 65*, m-calpain inh -7 and FAS-TE conf 45*.
For CC1(C)Cc2c(sc(N)c2C#N)C(C)(C)N1 the results were Runt-SMMHC FRET 17, Runt-CBFb FRET 8, RanGTP-Imp inh 3, FAS-TE inh -5 and m-calpain inh -37.
CC(O)C(NS(=O)(=O)c1ccc(Cl)cc1)C(=O)OCCOc1ccc(F)cc1 (stereo unspecified) was read as FAS-TE inh 5.
`CC1CC(C)CN(CC(=O)NNC(=O)COc2ccc(Cl)cc2)C1` (stereo unspecified) gave FAS-TE inh -4.
Screening COc1cc2c(-c3ccc4[nH]ccc4c3)c(-c3ccc(C#N)cc3)oc(=O)c2cc1OC returned FAS-TE inh 55* and FAS-TE conf 28.

High-throughput results as filed in PubChem BioAssay.
